{"source": "PubChem BioAssay AID743061", "about": "(The Scripps Research Institute Molecular Screening Center, 2013)", "target": "Methionine--tRNA ligase, mitochondrial (Homo sapiens) (UniProt Q96GW9)", "test": "human mtMetRS tRNA charging inhibition – biochemical, radioactivity, round 1, selectivity assay for T. brucei MetRS inhibitor project, late-stage follow-up (AID 743061);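 also: 0% = DMSO with full reaction and 100% = DMSO wells lacking tRNA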", "settings": "recombinant human mtMetRS, [3H]Met tRNA charging, at 10 µM, stronger effect = higher value", "outline": "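Material: Recombinant human mitochondrial methionyl-tRNA synthetase (MetRS) | Medium: pH 8.0 buffer, 2.5 mM ATP | Reagent: [3H]Met 240 nM plus bulk E. coli tRNA | Compound: 10 and 1 µM | Schedule: 15 min compound–enzyme preincubation, then 1 h reaction at room temperature | Measured by: Scintillation counts of TCA-precipitated charged tRNA on filters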"}
{"compound": "Cc1ccc(C(=O)NCCc2nc3ccccc3[nH]2)cc1[N+](=O)[O-]", "values": [{"measurement": "inhibition", "result": 7.36, "unit": "%"}]}
{"compound": "Cc1cccc(C(=O)NCCc2nc3ccccc3n2CCOc2ccccc2)c1", "values": [{"measurement": "inhibition", "result": 4.57, "unit": "%"}]}
{"compound": "CC(=O)N(CCc1ccccc1)C1CC(=O)N(c2ccc(Br)cc2)C1=O", "note": "(stereo not given)", "values": [{"measurement": "inhibition", "result": 2, "unit": "%"}]}
{"compound": "CC1Cc2ccccc2N1C(=O)Cn1cc(C(=O)C(=O)N2CCOCC2)c2ccccc21", "note": "(stereo not given)", "values": [{"measurement": "inhibition", "result": 7.77, "unit": "%"}]}
{"compound": "COc1ccc(OCC(O)CNC(=O)Nc2ccc(Cl)cc2)cc1", "note": "(stereo not given)", "values": [{"measurement": "inhibition", "result": 0.31, "unit": "%"}]}
{"compound": "C[C@H](O)[C@@H]1C(=O)N2CCc3c([nH]c4ccccc34)[C@@H]2C[C@@H]1N(C)Cc1ccc2c(c1)OCO2", "values": [{"measurement": "inhibition", "result": 24.8, "unit": "%"}]}
{"compound": "CCN(CC)C(=O)C(=O)c1cn(CC(=O)N2CCCc3ccccc32)c2ccccc12", "values": [{"measurement": "inhibition", "result": -1.92, "unit": "%"}]}
{"compound": "COc1ccc2[nH]c3nc(SCC(=O)Nc4ccc5c(c4)OCO5)nnc3c2c1", "values": [{"measurement": "inhibition", "result": 24.5, "unit": "%"}]}
{"compound": "O=C(NCc1nc2ccccc2[nH]1)C1=C[C@@H](c2csc3ccccc23)C[C@@H](OCCCCO)O1", "values": [{"measurement": "inhibition", "result": 6.67, "unit": "%"}]}
{"compound": "CC(=O)N(CCc1ccccc1)C1CC(=O)N(c2ccc(Cl)cc2)C1=O", "note": "(stereo not given)", "values": [{"measurement": "inhibition", "result": -2.95, "unit": "%"}]}
{"compound": "CCN(C(=O)Cn1cc(C(=O)C(=O)N2CCOCC2)c2ccccc21)c1ccccc1", "values": [{"measurement": "inhibition", "result": -14.2, "unit": "%"}]}
{"compound": "O=C(NCCc1nc2ccccc2[nH]1)c1c(F)cccc1F", "values": [{"measurement": "inhibition", "result": 0.73, "unit": "%"}]}
{"compound": "O=C(CSc1nnc2c(n1)[nH]c1ccc(Br)cc12)NCc1ccccc1", "values": [{"measurement": "inhibition", "result": 21.6, "unit": "%"}]}
{"compound": "O=C(Cn1cc(C(=O)C(=O)N2CCOCC2)c2ccccc21)NCc1ccccc1", "values": [{"measurement": "inhibition", "result": 10.3, "unit": "%"}]}
{"compound": "CCO[C@H]1OC(C(=O)NCc2nc3ccccc3[nH]2)=C[C@@H](c2ccc(Br)cc2)[C@@H]1CCCO", "values": [{"measurement": "inhibition", "result": 11.7, "unit": "%"}]}
{"compound": "O=C(NCCc1nc2ccccc2[nH]1)c1ccc(Cl)c([N+](=O)[O-])c1", "values": [{"measurement": "inhibition", "result": 25.5, "unit": "%"}]}
{"compound": "O=C(CC=NOCc1ccc([N+](=O)[O-])cc1)Nc1ccc(Cl)cc1", "values": [{"measurement": "inhibition", "result": 1.47, "unit": "%"}]}
{"compound": "CC(C)OCCCN1CC(=O)N2C(c3cccc([N+](=O)[O-])c3)c3[nH]c4ccccc4c3C[C@H]2C1=O", "note": "(stereo not given in full)", "values": [{"measurement": "inhibition", "result": -3.65, "unit": "%"}]}
{"compound": "COc1ccccc1NC(=O)CSc1nnc2c(n1)[nH]c1ccc(C)cc12", "values": [{"measurement": "inhibition", "result": 7.39, "unit": "%"}]}
{"compound": "CCCCCCCCCC1NC(C(=O)O)Cc2c1[nH]c1ccccc21", "note": "(stereo not given)", "values": [{"measurement": "inhibition", "result": 9.9, "unit": "%"}]}
{"compound": "COc1ccc(CNC(=O)CSc2nnc3c(n2)[nH]c2ccc(F)cc23)cc1", "values": [{"measurement": "inhibition", "result": -12, "unit": "%"}]}
{"compound": "O=C(Cn1cc(C(=O)COc2ccccc2)c2ccccc21)Nc1cccc(C(F)(F)F)c1", "values": [{"measurement": "inhibition", "result": 3.08, "unit": "%"}]}
{"compound": "Cc1cccc2[nH]c(CCN(C)C(=O)c3cccc(C4CCNC4)c3)nc12", "note": "(stereo not given)", "values": [{"measurement": "inhibition", "result": -5.77, "unit": "%"}]}
{"compound": "CCC(=O)c1cn(CC(=O)Nc2cccc(C(F)(F)F)c2)c2ccccc12", "values": [{"measurement": "inhibition", "result": -3.88, "unit": "%"}]}
{"compound": "Cc1ccc2[nH]c3nc(SCC(=O)Nc4ccc(C(F)(F)F)cc4)nnc3c2c1", "values": [{"measurement": "inhibition", "result": 4.54, "unit": "%"}]}
{"compound": "O=C1[C@@H]2Cc3c([nH]c4ccccc34)C(c3cccc([N+](=O)[O-])c3)N2C(=O)CN1CCCO", "note": "(stereo not given in full)", "values": [{"measurement": "inhibition", "result": 4.46, "unit": "%"}]}
{"compound": "Cc1cc2cc(C(=O)N3CCCC(c4nc5ccccc5[nH]4)C3)ccc2o1", "note": "(stereo not given)", "values": [{"measurement": "inhibition", "result": -1.3, "unit": "%"}]}
{"compound": "O=C(NCc1nc2ccccc2[nH]1)C1=C[C@H](c2ccc(Br)cc2)C[C@H](OCCCCO)O1", "values": [{"measurement": "inhibition", "result": -2.4, "unit": "%"}]}
{"compound": "O=C(NCc1nc2ccccc2[nH]1)C1=C[C@H](c2ccc(Br)cc2)C[C@H](OCc2ccc(CO)cc2)O1", "values": [{"measurement": "inhibition", "result": 17.2, "unit": "%"}]}
{"compound": "O=C(Cn1cc(C(=O)C(=O)N2CCOCC2)c2ccccc21)Nc1cccc(C(F)(F)F)c1", "values": [{"measurement": "inhibition", "result": -6.56, "unit": "%"}]}
{"compound": "O=C(Cn1cc(C(=O)C2CC2)c2ccccc21)Nc1cccc(C(F)(F)F)c1", "values": [{"measurement": "inhibition", "result": 11.9, "unit": "%"}]}
{"compound": "CCN(CCc1nc2ccc(C)cc2[nH]1)C(=O)c1ccc2ncccc2c1", "values": [{"measurement": "inhibition", "result": 1.1, "unit": "%"}]}
{"compound": "CCO[C@@H]1OC(C(=O)NCc2nc3ccccc3[nH]2)=C[C@H](c2ccc(Br)cc2)[C@H]1CCCO", "values": [{"measurement": "inhibition", "result": -6.53, "unit": "%"}]}
{"compound": "O=C(NCc1nc2ccccc2[nH]1)C1=C[C@H](C2CC2)C[C@H](OCc2ccc(CO)cc2)O1", "values": [{"measurement": "inhibition", "result": 12.6, "unit": "%"}]}
{"compound": "CN(CC(=O)Nc1ccc(Cl)cc1)C(=O)c1ccc(-n2cncn2)c([N+](=O)[O-])c1", "values": [{"measurement": "inhibition", "result": -19.1, "unit": "%"}]}
